Our source for the Activity and T/C values is ChEMBL document CHEMBL3244396, “Synthesis and antileukemic activity of 5-substituted 2,3-dihydro-6,7-bis(hydroxymethyl)-1H-pyrrolizine diesters” (J Med Chem, 1977).

Data set [1] relates to Mus musculus. Kind of data set: Toxicity in female CDF1 mouse allografted with mouse P388 cells assessed as animal survival at 50 mg/kg, ip administered daily for 9 days as saline with Tween-80 solution starting 24 hrs after tumor inoculation. Format: organism-based. The following applies: in vivo. Further details: dose 50 mg/kg, route intraperitoneal. Summed up:
(§1)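 P-388 leukemia ascitic fluid implanted ip. Compound dosed ip in saline with Tween-80 vehicle, once daily for nine doses from 24 h after tumor inoculation. Acute toxicity scored as toxicity-day survivors per group. Survival was followed up to 30 days, with 30-day survival counted as "cure". Follows NCI screening protocols.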

For data set [2], the system named is P388. In words: Antitumor activity against mouse P388 cells allografted in female CDF1 mouse assessed as change in body weight at 100 mg/kg, ip administered daily for 9 days as saline with Tween-80 solution starting 24 hrs after tumor inoculation. The format is functional. The following applies: route intraperitoneal. Summed up:
(§2)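 Ascitic fluid carrying P388 cells was inoculated ip. Compound was given ip in nine daily doses, starting 24 h after inoculation, in Klucel (hydroxypropylcellulose) suspension or in saline with Tween-80. Body-weight difference (treated minus control) was recorded on day 5. Survival was scored as %T/C of median survival time, and 30-day survival counted as cure.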

Data set [3] deals with Mus musculus. Kind of data set: Toxicity in male CDF1 mouse allografted with mouse P388 cells assessed as animal survival at 100 mg/kg, ip administered daily for 9 days as saline with Tween-80 solution starting 24 hrs after tumor inoculation. Format: organism-based. Further details: dose 100 mg/kg, route intraperitoneal. The following applies: in vivo. Summed up:
as §1

For data set [4], the system named is P388. Kind of data set: Antitumor activity against mouse P388 cells allografted in male CDF1 mouse assessed as disease cures by measuring 30-days host survival at 100 mg/kg, ip administered daily for 9 days as saline with Tween-80 solution starting 24 hrs after tumor inoculation relative to control. The format is functional. The following applies: route intraperitoneal. Summed up:
(§3)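 P388 ascitic cell inoculum given ip to CDF1 mice of the sex in each line. Nine daily ip doses in saline with Tween-80 as vehicle, starting 24 h after inoculation. Median survival time expressed as %T/C (>125 significant); "cure" defined as 30-day survival.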

Data set [5] deals with P388. In words: Antitumor activity against mouse P388 cells allografted in male CDF1 mouse assessed as change in body weight at 25 mg/kg, ip administered daily for 9 days as saline with Tween-80 solution starting 24 hrs after tumor inoculation. The format is functional. The following applies: route intraperitoneal. In short, it runs like this:
as §2

Data set [6] deals with P388. Kind of data set: Antitumor activity against mouse P388 cells allografted in male CDF1 mouse assessed as disease cures by measuring 30-days host survival at 25 mg/kg, ip administered daily for 9 days as saline with Tween-80 solution starting 24 hrs after tumor inoculation relative to control. Format: functional. The following applies: route intraperitoneal. In short, it runs like this:
as §3

Data set [7] deals with P388. In words: Antitumor activity against mouse P388 cells allografted in female CDF1 mouse assessed as disease cures by measuring 30-days host survival at 400 mg/kg, ip administered daily for 9 days as saline with Tween-80 solution starting 24 hrs after tumor inoculation relative to control. Format: functional. The following applies: route intraperitoneal. In short, it runs like this:
as §3

Data set [8] relates to P388. Kind of data set: Antitumor activity against mouse P388 cells allografted in female CDF1 mouse assessed as change in body weight at 50 mg/kg, ip administered daily for 9 days as saline with Tween-80 solution starting 24 hrs after tumor inoculation. The format is functional. The following applies: route intraperitoneal. In short, it runs like this:
as §2

For data set [9], the system named is P388. In words: Antitumor activity against mouse P388 cells allografted in female CDF1 mouse assessed as change in body weight at 200 mg/kg, ip administered daily for 9 days as saline with Tween-80 solution starting 24 hrs after tumor inoculation. Format: functional. The following applies: route intraperitoneal. In short, it runs like this:
as §2

Data set [10] deals with P388. Kind of data set: Antitumor activity against mouse P388 cells allografted in female CDF1 mouse assessed as disease cures by measuring 30-days host survival at 100 mg/kg, ip administered daily for 9 days as saline with Tween-80 solution starting 24 hrs after tumor inoculation relative to control. Format: functional. The following applies: route intraperitoneal. In short, it runs like this:
as §3

In data set [11] the test system is Mus musculus. Kind of data set: Toxicity in female CDF1 mouse allografted with mouse P388 cells assessed as animal survival at 100 mg/kg, ip administered daily for 9 days as saline with Tween-80 solution starting 24 hrs after tumor inoculation. The format is organism-based. Further details: dose 100 mg/kg, route intraperitoneal. The following applies: in vivo. In short, it runs like this: as §1

In data set [12] the test system is P388. In words: Antitumor activity against mouse P388 cells allografted in female CDF1 mouse assessed as disease cures by measuring 30-days host survival at 25 mg/kg, ip administered daily for 9 days as saline with Tween-80 solution starting 24 hrs after tumor inoculation relative to control. The format is functional. The following applies: route intraperitoneal. Summed up:
as §3

Data set [13] concerns P388. In words: Antitumor activity against mouse P388 cells allografted in female CDF1 mouse assessed as disease cures by measuring 30-days host survival at 200 mg/kg, ip administered daily for 9 days as saline with Tween-80 solution starting 24 hrs after tumor inoculation relative to control. The format is functional. The following applies: route intraperitoneal. In short, it runs like this:
as §3

Data set [14] relates to P388. In words: Antitumor activity against mouse P388 cells allografted in female CDF1 mouse assessed as change in body weight at 400 mg/kg, ip administered daily for 9 days as saline with Tween-80 solution starting 24 hrs after tumor inoculation. The format is functional. The following applies: route intraperitoneal. In short, it runs like this:
as §2

The subject of data set [15] is Mus musculus. Kind of data set: Toxicity in male CDF1 mouse allografted with mouse P388 cells assessed as animal survival at 50 mg/kg, ip administered daily for 9 days as saline with Tween-80 solution starting 24 hrs after tumor inoculation. The following applies: in vivo. On the set-up: dose 50 mg/kg, route intraperitoneal. Format: organism-based. Summed up: as §1

Data set [16] has as its system Mus musculus. Kind of data set: Toxicity in female CDF1 mouse allografted with mouse P388 cells assessed as animal survival at 25 mg/kg, ip administered daily for 9 days as saline with Tween-80 solution starting 24 hrs after tumor inoculation. On the set-up: dose 25 mg/kg, route intraperitoneal. Format: organism-based. The following applies: in vivo. In short, it runs like this: as §1

The test system of data set [17] is Mus musculus. In words: Toxicity in female CDF1 mouse allografted with mouse P388 cells assessed as animal survival at 200 mg/kg, ip administered daily for 9 days as saline with Tween-80 solution starting 24 hrs after tumor inoculation. Format: organism-based. On the set-up: dose 200 mg/kg, route intraperitoneal. The following applies: in vivo. Summed up:
as §1

In data set [18] the test system is P388. Kind of data set: Antitumor activity against mouse P388 cells allografted in female CDF1 mouse assessed as change in body weight at 25 mg/kg, ip administered daily for 9 days as saline with Tween-80 solution starting 24 hrs after tumor inoculation. The following applies: route intraperitoneal. Format: functional. Summed up: as §2
Data set [19] deals with P388. Kind of data set: Antitumor activity against mouse P388 cells allografted in female CDF1 mouse assessed as disease cures by measuring 30-days host survival at 50 mg/kg, ip administered daily for 9 days as saline with Tween-80 solution starting 24 hrs after tumor inoculation relative to control. The format is functional. The following applies: route intraperitoneal. Summed up:
as §3

Data set [20] deals with P388. In words: Antitumor activity against mouse P388 cells allografted in male CDF1 mouse assessed as change in body weight at 100 mg/kg, ip administered daily for 9 days as saline with Tween-80 solution starting 24 hrs after tumor inoculation. The format is functional. The following applies: route intraperitoneal. Summed up: as §2
The test system of data set [21] is P388. In words: Antitumor activity against mouse P388 cells allografted in male CDF1 mouse assessed as disease cures by measuring 30-days host survival at 50 mg/kg, ip administered daily for 9 days as saline with Tween-80 solution starting 24 hrs after tumor inoculation relative to control. Format: functional. The following applies: route intraperitoneal. Summed up: as §3

Data set [22] concerns P388. In words: Antitumor activity against mouse P388 cells allografted in male CDF1 mouse assessed as change in body weight at 50 mg/kg, ip administered daily for 9 days as saline with Tween-80 solution starting 24 hrs after tumor inoculation. Format: functional. The following applies: route intraperitoneal. In short, it runs like this:
as §2

As a reminder, the T/C is the result in the treated group divided by that in the control group, in per cent. Take `CCCCNC(=O)OCc1c(COC(=O)NCCCC)c(-c2ccc(Cl)c(Cl)c2)n2c1CCC2`: the Activity entry in [1] is given as “Non-toxic”; in [2] it was -2 g; in [3] it was “Non-toxic”; in data set [5], -1.9 g; in data set [8] it was -1.9 g; in [9] it was -3.2 g. In addition, the Activity result was “Non-toxic” in [11]; -3.6 g in data set [14]; “Non-toxic” in data set [15]; “Non-toxic” in [16]; “Non-toxic” in data set [17]; -1.2 g in data set [18]. In addition, the results for the Activity in data set [20] and in data set [22] were -0.4 g and -1.1 g, respectively. Moreover, the T/C in data set [4] is on record as 160%; in [6], 138%; in data set [7], 84%; in [10] it was 181%; in [12], 159%; in data set [13], 163%. The T/C in data set [19] amounted to 171%; in [21] it was 137%.
